Test [1] deals with GABA-A receptor; anion channel. Kind of test: Inhibition of [3H]-Ro- 15-1788 binding to GABA-A benzodiazepine receptor of rat cortical membranes. It counts as cell membranes, Membrane. In short, it runs like this: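 Rat (Sprague–Dawley, 250-300 g) cortical membranes, water-washed and frozen at -20 °C ≥18 h, then washed repeatedly in Krebs/HEPES pH 7.4. Incubated with 0.2-0.5 mg protein, [3H]-Ro 15-1788 (5 nM stock added), 10^-4 M nipecotic acid, 30 °C for 60 min. Nonspecific binding with 3 μM clonazepam. Filtration, scintillation counting.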

Test [2] addresses GABA-A receptor; anion channel (Rattus norvegicus) (UniProt O09028+P15431+P18506+P18508+P19969+P20236+P23574+P23576+P28471+P28473+P30191+P62813+P63079+P63138+Q91ZM7+Q9ES14). As to the kind of experiment: Ratio of binding affinity to the GABA-A receptor in the presence and absence of GABA. The test is classed as protein-complex assay. The essentials:
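[3H]-Ro 15-1788 displacement in washed rat cortical membranes (Krebs/HEPES pH 7.4, nipecotic acid 10^-4 M, 30 °C, 60 min) run with and without GABA at 0.3 mM. Nonspecific binding was defined by 3 μM clonazepam, and read-out was filtration with scintillation counting. The value is the ratio of the affinities obtained with GABA and without it.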

Test [3] concerns the target GABA-A receptor; anion channel. As to the kind of experiment: Inhibition of radiolabeled antagonist [3H]-Ro- 15-1788 binding to benzodiazepine receptor from rat cortical membranes. It counts as cell membranes, Membrane. The essentials:
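Rat (Sprague–Dawley, 250-300 g) cortical membranes, water-washed and frozen at -20 °C ≥18 h, then washed repeatedly in Krebs/HEPES pH 7.4. Nonspecific binding with 3 μM clonazepam. Filtration, scintillation counting.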

In general, IC50 refers to the concentration that inhibits the measured activity by half. Higher therefore signals lower potency. `Cc1noc(-c2ncn3c2CN=C(c2ccccc2)c2ccccc2-3)n1`: the IC50 in test [1] is 24 nM. Moreover, the GABA shift in test [2] turned out to be 1.94.
Regarding `CCCc1noc(-c2ncn3c2CN=C(c2ccccc2Cl)c2cc(Cl)ccc2-3)n1`, in test [2], the GABA shift is 2.92. For the same molecule, the IC50 in test [3] came out at 34 nM.
`Cc1noc(-c2ncn3c2CN=C(c2ccccc2Cl)c2cc(Cl)ccc2-3)n1`: the GABA shift in test [2] was 2.28. The IC50 in test [3] amounted to 110 nM.
In the same order, the values of `CCc1noc(-c2ncn3c2CN=C(c2ccccc2)c2c(Cl)cccc2-3)n1` are 2.21 and 4.1 nM.
For the molecule `CCc1nc(-c2ncn3c2CN=C(c2ccccc2)c2c(Cl)cccc2-3)no1`, the GABA shift in test [2] came to 1.65. The IC50 in test [3] was determined as 2.8 nM.
Consider `CC(C)c1nc(-c2ncn3c2CN=C(c2ccccc2)c2c(Cl)cccc2-3)no1`, for which the GABA shift in test [2] came to 1.82. The IC50 in test [3] stood at 6.9 nM.
As for `CCc1noc(-c2ncn3c2CN=C(c2ccccc2)c2cc(Cl)ccc2-3)n1`, the GABA shift in test [2] came out at 2. Moreover, the IC50 in test [3] was 160 nM.
For the molecule `CCCc1nc(-c2ncn3c2CN(C)C(=O)c2c(Cl)cccc2-3)no1`, in test [2], the GABA shift amounted to 1.41. The same molecule returned an IC50 in test [3] of 3.8 nM.
With `CC(C)c1noc(-c2ncn3c2CN=C(c2ccccc2)c2c(F)cccc2-3)n1`, the GABA shift in test [2] came out at 2.03. The molecule also came in with an IC50 in test [3] of 1.4 nM.
As to `CCCc1nc(-c2ncn3c2CN(C)C(=O)c2ccccc2-3)no1`, the GABA shift in test [2] came out at 2. For the same molecule, in test [3], the IC50 was 34 nM.
In the same order, the values of `Cc1nc(-c2ncn3c2CN(C)C(=O)c2c(Cl)cccc2-3)no1` are 1.18 and 3.4 nM.
For the molecule `CCc1nc(-c2ncn3c2CN=C(c2ccccc2)c2cc(Cl)ccc2-3)no1`, the GABA shift in test [2] was 2.43. The molecule further returned an IC50 in test [3] of 44 nM.
For `CCc1nc(-c2ncn3c2CN=C(c2ccccc2)c2ccccc2-3)no1`, in that order: 2.11 and 16 nM.
In the same order, the values of `Cc1noc(-c2ncn3c2CN(C)C(=O)c2ccccc2-3)n1` are 1.5 and 67 nM.

(Values after ChEMBL document CHEMBL1124349, “Novel benzodiazepine receptor partial agonists: oxadiazolylimidazobenzodiazepines” (J Med Chem, 1989).)
